An excerpt weighted towards active compounds, which were near 2.1% of everything screened.
MC4R antag cAMP – blocks human MC4R cAMP signaling; P32245; MC4R-expressing cells, MTII-stimulated cAMP, LANCE TR-FRET; inhibition, % at 6.5 µM; actives 0.48% (n = 360,000); AID 540295;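 active = inhibition above its plate's cutoff, the mean of tested wells on that plate plus 3 SD, cut at about 29% in these data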;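 also: 0% = Melanotan II alone and 100% = Melanotan II plus saturating MCL0020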
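Material – human MC4R-expressing U2OS cells · Repeats – no replicates · Detection – TR-FRET with Eu-cAMP and labeled anti-cAMP, 671 nm · Times – compound 30 min, challenge 1 h, detection 1 h · Compound – single nominal compound dose of 6.5 µM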
TLR9-MyD88 block – inhibitors of human TLR9-MyD88 binding; CHO BLA complementation TLR9-MyD88, CCF4 FRET ratio; actives 0.21% (n = 340,000); inhibition, % at 4.98 µM; AID 504734; Q9NR96+Q99836;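 active = inhibition above the mean over all tested compounds plus 3 SD, cut at about 21% in these data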;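 also: 0% = DMSO only wells and 100% = clavulanate BLA inhibitor control wells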
TLR4 MyD88 comp – blocks binding of human TLR4 to MyD88. actives 0.18% (n = 200,000). HeLa CL3-4 TLR4/MyD88 BLA complementation, FRET ratio. inhibition, % at 8.4 µM; in the data active = inhibition above about 25%;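 also: 0% = vehicle and 100% = reference inhibitor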
MIN6 prolif – MIN6 beta-cell proliferation induction; MIN6 cells proliferation, ATPlite luminescence, 48 h; cells starved in 0.2% serum; 100% = growth in 10% serum; proliferation, % at 10 µM; actives 0.29% (n = 330,000);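 active = compounds whose signal lies at least 3.5 SD above the mean of all wells on their plate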;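 also: 0% = DMSO-treated cells in low-serum medium and 100% = 10% serum control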
NOD2 RIPK2 PPI – NOD2-RIPK2 protein interaction inhibition. inhibition, % at 4.98 µM. AID 624267. actives 0.38% (n = 360,000). CHO BLA complementation NOD2-RIPK2, CCF4 ratio; in the data active = inhibition above about 21%;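 also: 0% = vehicle only and 100% = reference blocker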
Target sequence (O43353 whole entry, looked up): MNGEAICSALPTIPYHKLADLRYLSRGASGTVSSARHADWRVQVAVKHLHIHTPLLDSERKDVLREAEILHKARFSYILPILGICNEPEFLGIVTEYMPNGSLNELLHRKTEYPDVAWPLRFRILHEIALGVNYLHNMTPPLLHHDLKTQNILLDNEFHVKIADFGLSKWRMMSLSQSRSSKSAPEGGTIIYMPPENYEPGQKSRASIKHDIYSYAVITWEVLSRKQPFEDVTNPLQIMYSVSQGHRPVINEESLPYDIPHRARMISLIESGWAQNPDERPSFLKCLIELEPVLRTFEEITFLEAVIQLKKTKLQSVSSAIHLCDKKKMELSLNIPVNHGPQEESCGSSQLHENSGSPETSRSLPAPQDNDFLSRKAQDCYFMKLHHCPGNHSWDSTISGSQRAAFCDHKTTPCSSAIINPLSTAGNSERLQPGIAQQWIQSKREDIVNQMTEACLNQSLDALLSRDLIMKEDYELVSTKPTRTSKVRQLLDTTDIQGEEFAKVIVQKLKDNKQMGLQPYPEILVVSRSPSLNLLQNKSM
MC4R ag barr – human MC4R agonism via beta-arrestin; actives 0.98% (n = 360,000); P32245; AID 540308; U2OS MC4R beta-arrestin complementation, luminescence; percent of melanotan II response, DMSO zero; activation, % at 8.9 µM;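 active = activation above a per-plate cutoff, the mean activation of sample wells on that plate plus 3 SD, cut at about 8% in these data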
TLR4 MyD88 cnf – confirmation of human TLR4-MyD88 binding inhibitors; shares compounds with TLR4 MyD88 comp; HeLa CL3-4 BLA complementation, CCF4 FRET ratio; inhibition, % at 8.4 µM; actives 50% (n = 350); AID 941;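 active = mean inhibition across three repeat runs above about 25% carried over from the earlier screen, limit read from the data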;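 also: plate controls were DMSO only for no effect and clavulanic acid blocking BLA at full dose for full effect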
BLA inhibitor ct – counter-screen for TLR4-MyD88 inhibitors: beta-lactamase reporter inhibitors | shares compounds with TLR4 MyD88 comp | HeLa BLA reporter, CCF4 FRET ratio | inhibition, % at 8.4 µM | actives 63% (n = 350) | AID 1237;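 active = mean inhibition over three repeats above about 26% taken from the earlier screen, limit read from the data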;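 also: HeLa cells stably expressing beta-lactamase reporter as counterscreen for TLR4-MyD88 inhibitors; 0% = DMSO and 100% = clavulanic acid full inhibition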
* marks the source's active call; other numbers are inactive results; / = no result shown.

SMILES	MC4R antag cAMP	TLR9-MyD88 block	TLR4 MyD88 comp	MIN6 prolif	NOD2 RIPK2 PPI	MC4R ag barr	TLR4 MyD88 cnf	BLA inhibitor ct
O=C(CSc1nccc(=O)[nH]1)Nc1cc(C(F)(F)F)ccc1N1CCOCC1	8	3	/	-4	-16	3	/	/
O=C1c2cccc3c([N+](=O)[O-])ccc(c23)C(=O)N1c1nccs1	-60	79*	93*	-5	89*	-6	92*	114*
CC(O)CN(Cc1cccc(Cl)c1)CC(C)O (centres undefined)	5	8	28*	2	-3	-2	-5	4
O=C(CSc1nc2cc(Cl)ccc2s1)N1CCN(C(=O)c2ccco2)CC1	-3	-10	10	-1	-4	-2	/	/
O=C(Nc1ccc2c(c1)OCCO2)C(c1ccccc1F)n1c(=O)c(-c2ccco2)nc2ccccc21 (centres undefined)	/	/	/	/	4	/	/	/
CNC(=O)C1CC(=O)N(CCc2ccc(C)cc2)C1 (centres undefined)	11	1	/	0	-1	-1	/	/
COc1ccc2nc(/C(C#N)=C\c3ccc(C(=O)O)cc3)[nH]c2c1	-18	16	27*	-1	16	-2	13	27*
Cc1ccccc1NC(=O)Cc1nc(COC(=O)c2ccc(NC(N)=O)cc2)cs1	2	-3	/	-3	-9	-1	/	/
O=C(c1ccc2[nH]c(=O)c(=O)[nH]c2c1)N1CCN(Cc2ccccc2)CC1	2	-11	/	-2	9	-4	/	/
CCCCCCn1c2c(c(=N)c3c1CCC3)CCC2	-7	1	27*	-6	1	-2	7	24
Cc1n[nH]c(C)c1NC(=O)c1cc([N+](=O)[O-])ccc1Cl	3	-8	27*	0	2	-1	-6	5
CN(C)c1ccc(C2CC(c3ccccc3)=Nc3nc(-c4ccccc4)cn32)cc1 (centres undefined)	/	/	25*	/	/	/	4	19
CC(C(=O)N1CCc2ccccc21)N1CCN(S(=O)(=O)c2cccc(C(F)(F)F)c2)CC1 (centres undefined)	-6	-3	/	-4	1	-3	/	/
COc1ccc(C2(C)NC(=O)N(CC(=O)NC3CCCC3)C2=O)cc1OC (centres undefined)	-6	-1	/	1	-1	0	/	/
O=[N+]([O-])c1ccc(N/N=C/c2cn(-c3ccccc3)nc2-c2ccccc2)cc1	2	14	38*	-6	10	2	38*	75*
CC(=O)C1=NN(c2ccccc2)C(c2cccs2)N1c1ccccc1 (centres undefined)	/	/	27*	-3	/	/	5	14
CC(=O)NS(=O)(=O)c1ccc(NC(=S)NC(=O)COc2ccccc2C)cc1	-5	-1	34*	-1	-12	1	-13	7
Cc1ccc(S(=O)(=O)NC(C(=O)Oc2ccc3c(C(F)(F)F)cc(=O)oc3c2)c2ccccc2)cc1 (centres undefined)	10	3	38*	-1	0	-2	31*	62*
O=[N+]([O-])c1ccccc1S(=O)(=O)NC1CCCCCCC1	28	-2	/	-1	3	1	/	/
CCOC(=O)C1=C(C)NC(=S)NC1c1ccc(OCC(=O)N2CCCCCC2)cc1 (centres undefined)	-3	3	/	0	-5	1	/	/
CCCCCCn1c(=O)[nH]c2nc3cc(N)ccc3nc2c1=O	/	/	25*	/	/	/	30*	45*
COc1cc2c3nnc(-c4ccc(F)cc4)c-3cn(Cc3cccc(F)c3)c2cc1OC	18	-5	26*	-6	-9	-2	16	50*
O=C1CCCCC1(c1ccccc1)c1ccccc1	6	2	/	/	-14	-1	/	/
CCOC(=O)c1c2ccc(OCC(=O)N/N=C/c3ccc(Cl)cc3)cc2n2ccccc12	/	/	52*	/	/	/	54*	34*
CCCCCCCn1c2c(c(=N)c3c1CCC3)CCCC2	7	7	26*	/	-7	-2	21	26*
SMILES	MC4R antag cAMP	TLR9-MyD88 block	TLR4 MyD88 comp	MIN6 prolif	NOD2 RIPK2 PPI	MC4R ag barr	TLR4 MyD88 cnf	BLA inhibitor ct
O=C(CCCc1ccccc1)c1ccc2c(c1)OCCO2	-2	-7	25*	-4	2	4	-2	1
Cc1ccc(C2(C)NC(=O)N(CC(=O)NNC(=O)c3ccccc3)C2=O)cc1 (centres undefined)	8	-2	/	0	-7	-3	/	/
CCN(CC)S(=O)(=O)c1cc(NC(=O)CSc2nc3c(cc2C#N)C(=O)CC(C)(C)C3)ccc1C	4	-15	1	-3	-7	4	/	/
CCCCCCNC(=O)C(C#N)c1nc2ccccc2nc1N1CCCC1 (centres undefined)	-1	5	38*	-2	-15	2	29*	1
CN(C)c1ccc(/C=N/N=C/c2ccccc2O)cc1	27	20	37*	0	-6	-1	58*	53*
CCOC(=O)n1c(=O)n(Cc2ccccc2)c2ccccc21	1	3	-1	-1	-1	0	/	/
COc1ccc(-c2nc(C#N)c(NCCN(C)C)o2)cc1	-6	-1	27*	0	4	-1	-7	3
COc1cccc(-c2cnc3c(NC=O)cc(-c4ccccc4)cn23)c1	-17	/	/	/	-5	3	/	/
CCOC(=O)C1(C)Oc2ccccc2C(C(=O)OC)=C1C(=O)OC (centres undefined)	3	0	/	/	2	-2	/	/
CN(C)c1nc(C=C(C#N)C#N)c(Cl)n1-c1ccc(F)cc1	-6	7	35*	/	2	0	27*	9
Cn1nc(-c2ccccc2)c2nc3ccccc3nc21	-2	9	28*	1	16	-1	22	44*
CC(NC(=O)COC(=O)Cc1cccs1)c1ccc(F)cc1 (centres undefined)	3	16	/	/	-3	0	/	/
CC(NS(=O)(=O)c1ccc2[nH]c(=O)[nH]c2c1)c1ccc(F)cc1 (centres undefined)	5	-7	/	/	-16	1	/	/
O=C1N=c2ccccc2=C1c1sc(Nc2ccc(O)cc2)nc1O	13	-6	27*	/	-3	-2	2	6
CC1CCN(Cc2ccc(-c3nn[nH]n3)cc2)CC1	12	-19	27*	3	-2	2	-5	4
OCCCc1nc2n(n1)C(c1ccccc1Cl)C=C(c1cccs1)N2 (centres undefined)	6	51*	32*	0	72*	0	19	52*
CCOC(=O)CCC(=O)Nc1ccc(S(=O)(=O)N2CCCC2)cc1	5	1	10	-1	-6	0	/	/
